# Source: ChEMBL document CHEMBL3826943, “Design, synthesis and evaluation of 6-aryl-indenoisoquinolone derivatives dual targeting ERα and VEGFR-2 as anti-breast cancer agents” (Eur J Med Chem, 2016)
# Activity calls are given as the source filed them. The calls are words filed in the database; no cut-off is given here.
# Target: T1, Vascular endothelial growth factor receptor 2 (Homo sapiens, UniProt P35968)
# Experiment: Inhibition of VEGFR2 in HUVEC assessed as reduction in expression of phosphorylated VEGFR2 incubated for 24 hrs by Western blot analysis
# Format: cell-based
# Details: not given
# Summary of the method: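 HUVEC treated 24 h, washed with PBS, lysed on ice in Tris/SDS/glycerol/β-mercaptoethanol buffer. Protein measured by BCA, equal amounts run on 12% SDS-PAGE, semi-dry transfer to PVDF. Primary antibodies (p-VEGFR-2, VEGFR-2) overnight at 4 °C, HRP secondary 1 h at 37 °C, ECL detection. Phosphorylation rate by densitometry, mean ± SD, n=3.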
# T1 sequence (P35968 whole entry): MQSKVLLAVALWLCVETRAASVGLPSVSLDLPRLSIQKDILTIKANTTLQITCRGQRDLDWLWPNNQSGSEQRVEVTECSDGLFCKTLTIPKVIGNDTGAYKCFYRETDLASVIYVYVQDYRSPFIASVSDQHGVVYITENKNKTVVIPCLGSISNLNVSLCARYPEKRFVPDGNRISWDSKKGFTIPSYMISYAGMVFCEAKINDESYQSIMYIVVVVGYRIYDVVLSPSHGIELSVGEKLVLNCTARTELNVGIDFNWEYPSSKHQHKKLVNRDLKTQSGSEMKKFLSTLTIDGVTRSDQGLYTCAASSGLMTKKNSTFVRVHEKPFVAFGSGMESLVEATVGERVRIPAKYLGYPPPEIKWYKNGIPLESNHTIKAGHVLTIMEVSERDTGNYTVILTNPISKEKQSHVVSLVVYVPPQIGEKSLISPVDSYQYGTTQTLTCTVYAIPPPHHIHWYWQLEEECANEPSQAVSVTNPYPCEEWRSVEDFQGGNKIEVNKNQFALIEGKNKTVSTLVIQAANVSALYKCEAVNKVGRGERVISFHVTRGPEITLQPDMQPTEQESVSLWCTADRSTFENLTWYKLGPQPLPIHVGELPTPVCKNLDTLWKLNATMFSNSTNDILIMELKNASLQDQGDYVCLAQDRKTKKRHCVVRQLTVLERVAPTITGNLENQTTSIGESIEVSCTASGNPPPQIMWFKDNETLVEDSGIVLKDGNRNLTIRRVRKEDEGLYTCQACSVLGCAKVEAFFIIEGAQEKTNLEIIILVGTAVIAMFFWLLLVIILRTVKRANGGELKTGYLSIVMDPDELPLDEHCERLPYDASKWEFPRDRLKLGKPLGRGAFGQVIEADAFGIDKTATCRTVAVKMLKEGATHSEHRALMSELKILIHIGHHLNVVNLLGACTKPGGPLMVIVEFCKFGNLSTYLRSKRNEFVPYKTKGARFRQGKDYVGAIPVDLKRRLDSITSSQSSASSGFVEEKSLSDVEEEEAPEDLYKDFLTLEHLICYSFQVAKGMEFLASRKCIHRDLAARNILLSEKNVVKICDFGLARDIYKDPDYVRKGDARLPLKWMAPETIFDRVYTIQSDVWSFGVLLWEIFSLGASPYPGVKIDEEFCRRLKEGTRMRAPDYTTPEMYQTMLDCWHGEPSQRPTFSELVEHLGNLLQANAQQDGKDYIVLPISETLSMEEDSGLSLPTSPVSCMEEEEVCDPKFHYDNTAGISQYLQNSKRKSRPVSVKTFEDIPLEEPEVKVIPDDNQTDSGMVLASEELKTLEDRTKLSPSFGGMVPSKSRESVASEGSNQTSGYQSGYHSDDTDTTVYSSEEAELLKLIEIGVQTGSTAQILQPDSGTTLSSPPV
row,inhibition,Compound
1,Dose-dependent effect,O=C1c2cc(O)ccc2-c2c1c1ccc(O)cc1c(=O)n2-c1ccc(OCCN2CCCC2)cc1

# Test system: HUVEC
# Experiment: Antiangiogenic activity in HUVEC assessed as inhibition of cell proliferation incubated for 48 hrs by MTT assay
# Format: functional, cell-based
# Details: Homo sapiens
# Summary of the method: (§1)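 Cells kept in RPMI1640 with 10% FBS, penicillin/streptomycin, 37 °C, 5% CO2. Seeded at 1×10^5/mL, allowed 24 h, then exposed to compound at 1×10^-4, 1×10^-5, 1×10^-6 and 1×10^-7 mol/L for 48 h; controls got medium with 1% DMSO. MTT added for 4 h in the dark, formazan dissolved in DMSO, absorbance at 490 nm used for IC50.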
row,Compound,IC50 [µM]
1,COc1ccc2c(c1)C(=O)c1c-2n(-c2ccc(OCCCN(C)C)cc2)c(=O)c2cc(OC)ccc12,25
2,COc1ccc2c(c1)C(=O)c1c-2n(-c2ccc(OCCCN3CCOCC3)cc2)c(=O)c2cc(OC)ccc12,> 100
3,COc1ccc2c(c1)C(=O)c1c-2n(-c2ccc(OCCCN3CCN(C)CC3)cc2)c(=O)c2cc(OC)ccc12,> 100
4,O=C1c2cc(O)ccc2-c2c1c1ccc(O)cc1c(=O)n2-c1ccc(OCCN2CCCC2)cc1,0.8
5,CN(C)CCOc1ccc(-n2c3c(c4ccc(O)cc4c2=O)C(=O)c2cc(O)ccc2-3)cc1,4.6

# Target: T1, Vascular endothelial growth factor receptor 2
# Details: MCF7, at 1 µM
row,inhibition,Compound
1,Active,O=C1c2cc(O)ccc2-c2c1c1ccc(O)cc1c(=O)n2-c1ccc(OCCN2CCCC2)cc1

# Target: T1, Vascular endothelial growth factor receptor 2
# Details: MCF7, at 1 µM
# Remark: another data set of the same source
row,inhibition,Compound
1,Active,O=C1c2cc(O)ccc2-c2c1c1ccc(O)cc1c(=O)n2-c1ccc(OCCN2CCCC2)cc1

# Test system: MDA-MB-231
# Experiment: Antiproliferative activity against human MDA-MB-231 cells incubated for 48 hrs by MTT assay
# Format: functional, cell-based
# Details: MDA-MB-231, 48 h
# Summary of the method: as §1
row,Compound,IC50 [µM]
1,COc1ccc2c(c1)C(=O)c1c-2n(-c2ccc(OCCCN(C)C)cc2)c(=O)c2cc(OC)ccc12,0.6
2,CN(C)CCOc1ccc(-n2c3c(c4ccc(O)cc4c2=O)C(=O)c2cc(O)ccc2-3)cc1,3.3

# Now from value to molecule:
row,IC50 [µM],Compound
1,> 100,COc1ccc2c(c1)C(=O)c1c-2n(-c2ccc(OCCCN3CCOCC3)cc2)c(=O)c2cc(OC)ccc12
2,> 100,COc1ccc2c(c1)C(=O)c1c-2n(-c2ccc(OCCCN3CCN(C)CC3)cc2)c(=O)c2cc(OC)ccc12
3,0.5,O=C1c2cc(O)ccc2-c2c1c1ccc(O)cc1c(=O)n2-c1ccc(OCCN2CCCC2)cc1

# Target: T1, Vascular endothelial growth factor receptor 2
# Details: HUVEC, at 1 µM
row,inhibition,Compound
1,Active,O=C1c2cc(O)ccc2-c2c1c1ccc(O)cc1c(=O)n2-c1ccc(OCCN2CCCC2)cc1

# Target: T2, Estrogen receptor (Homo sapiens, UniProt P03372)
# T2 sequence (P03372 whole entry): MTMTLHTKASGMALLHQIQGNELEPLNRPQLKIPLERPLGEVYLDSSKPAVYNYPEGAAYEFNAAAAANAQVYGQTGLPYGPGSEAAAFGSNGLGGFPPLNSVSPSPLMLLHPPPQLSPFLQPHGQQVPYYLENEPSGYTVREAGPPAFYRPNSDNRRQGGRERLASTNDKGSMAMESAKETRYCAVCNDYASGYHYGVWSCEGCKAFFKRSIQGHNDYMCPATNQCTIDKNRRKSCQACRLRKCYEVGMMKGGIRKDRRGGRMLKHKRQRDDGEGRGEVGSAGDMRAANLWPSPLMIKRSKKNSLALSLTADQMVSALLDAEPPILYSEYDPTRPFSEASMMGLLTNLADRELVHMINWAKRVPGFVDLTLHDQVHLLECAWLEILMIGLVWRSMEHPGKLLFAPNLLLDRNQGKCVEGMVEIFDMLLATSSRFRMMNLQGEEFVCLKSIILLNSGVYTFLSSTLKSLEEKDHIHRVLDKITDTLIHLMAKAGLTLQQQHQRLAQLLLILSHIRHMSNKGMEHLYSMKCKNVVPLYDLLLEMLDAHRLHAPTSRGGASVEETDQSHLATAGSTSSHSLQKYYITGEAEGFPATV
# Experiment: Displacement of fluorescein-labeled estrogen ligand from recombinant ER-alpha (unknown origin) incubated for 2 hrs by fluorescence polarization assay
# Details: not given
row,Compound,IC50 [µM]
1,COc1ccc2c(c1)C(=O)c1c-2n(-c2ccc(OCCCN(C)C)cc2)c(=O)c2cc(OC)ccc12,39.4
2,CN(C)CCOc1ccc(-n2c3c(c4ccc(O)cc4c2=O)C(=O)c2cc(O)ccc2-3)cc1,7.6

# Results, then the molecule that gave them:
row,IC50 [µM],Compound
1,> 100,COc1ccc2c(c1)C(=O)c1c-2n(-c2ccc(OCCCN3CCOCC3)cc2)c(=O)c2cc(OC)ccc12
2,35.2,COc1ccc2c(c1)C(=O)c1c-2n(-c2ccc(OCCCN3CCN(C)CC3)cc2)c(=O)c2cc(OC)ccc12
3,7.2,O=C1c2cc(O)ccc2-c2c1c1ccc(O)cc1c(=O)n2-c1ccc(OCCN2CCCC2)cc1

# Target: T1, Vascular endothelial growth factor receptor 2
# Experiment: Inhibition of VEGFR2 in human MCF7 cells assessed as reduction in expression of phosphorylated VEGFR2 at 0.25 to 1 uM incubated for 24 hrs by Western blot analysis
# Format: cell-based
# Details: not given
# Summary of the method: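 MCF-7 cells treated 24 h, lysed on ice, protein quantified by BCA, equal loads separated on 12% SDS-PAGE and blotted to PVDF. Probed for p-VEGFR-2 and total VEGFR-2 overnight at 4 °C, HRP secondary 1 h at 37 °C, chemiluminescence on film. VEGFR-2 phosphorylation rate by densitometry, mean ± SD (n=3).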
row,inhibition,Compound
1,Active,O=C1c2cc(O)ccc2-c2c1c1ccc(O)cc1c(=O)n2-c1ccc(OCCN2CCCC2)cc1

# Test system: Ishikawa
# Experiment: Antiproliferative activity against human Ishikawa cells incubated for 48 hrs by MTT assay
# Format: functional, cell-based
# Details: not given
# Summary of the method: as §1
row,Compound,IC50 [µM]
1,COc1ccc2c(c1)C(=O)c1c-2n(-c2ccc(OCCCN(C)C)cc2)c(=O)c2cc(OC)ccc12,9.6
2,COc1ccc2c(c1)C(=O)c1c-2n(-c2ccc(OCCCN3CCOCC3)cc2)c(=O)c2cc(OC)ccc12,> 100
3,COc1ccc2c(c1)C(=O)c1c-2n(-c2ccc(OCCCN3CCN(C)CC3)cc2)c(=O)c2cc(OC)ccc12,> 100
4,O=C1c2cc(O)ccc2-c2c1c1ccc(O)cc1c(=O)n2-c1ccc(OCCN2CCCC2)cc1,8.2
5,CN(C)CCOc1ccc(-n2c3c(c4ccc(O)cc4c2=O)C(=O)c2cc(O)ccc2-3)cc1,5.1

# Test system: MCF7
# Experiment: Antiproliferative activity against human MCF7 cells incubated for 48 hrs by MTT assay
# Format: functional, cell-based
# Details: MCF7, 48 h
# Summary of the method: as §1
row,Compound,IC50 [µM]
1,COc1ccc2c(c1)C(=O)c1c-2n(-c2ccc(OCCCN(C)C)cc2)c(=O)c2cc(OC)ccc12,1.4
2,CN(C)CCOc1ccc(-n2c3c(c4ccc(O)cc4c2=O)C(=O)c2cc(O)ccc2-3)cc1,3.8

# More lines, now with the values ahead:
row,IC50 [µM],Compound
1,> 100,COc1ccc2c(c1)C(=O)c1c-2n(-c2ccc(OCCCN3CCOCC3)cc2)c(=O)c2cc(OC)ccc12
2,> 100,COc1ccc2c(c1)C(=O)c1c-2n(-c2ccc(OCCCN3CCN(C)CC3)cc2)c(=O)c2cc(OC)ccc12
3,1.2,O=C1c2cc(O)ccc2-c2c1c1ccc(O)cc1c(=O)n2-c1ccc(OCCN2CCCC2)cc1

# Target: T1, Vascular endothelial growth factor receptor 2
# Details: not given
row,IC50,Compound
1,Not Active,COc1ccc2c(c1)C(=O)c1c-2n(-c2ccc(OCCCN(C)C)cc2)c(=O)c2cc(OC)ccc12
2,Not Active,COc1ccc2c(c1)C(=O)c1c-2n(-c2ccc(OCCCN3CCOCC3)cc2)c(=O)c2cc(OC)ccc12
3,Not Active,COc1ccc2c(c1)C(=O)c1c-2n(-c2ccc(OCCCN3CCN(C)CC3)cc2)c(=O)c2cc(OC)ccc12

# Same assay, conditions: read-out: IC50
row,IC50 [µM],Compound
1,0.099,O=C1c2cc(O)ccc2-c2c1c1ccc(O)cc1c(=O)n2-c1ccc(OCCN2CCCC2)cc1
2,0.33,CN(C)CCOc1ccc(-n2c3c(c4ccc(O)cc4c2=O)C(=O)c2cc(O)ccc2-3)cc1
